This is a sample that favours compounds with a hit; in the whole collection about 3.8% have one here.
KCNQ1 pot = human KCNQ1 channel potentiation or activation | CHO-K1 KCNQ1, thallium flux FluxOR fluorescence; hits give high values | B-score at 10 µM | 0.35% of 310,000 active | AID 2648;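 active = fluorescence ratio B-score, a plate-corrected score, at least three library SD, with initial intensity B-score within 5 SD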
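System: Stable KCNQ1 CHO-K1 line | Incubation: 90 min dye loading and 20 min compound exposure, both at room temperature | Measure: Ratio B score | Medium: Assay buffer for compound exposure, DMSO matched across wells | Compound dosing: Single-concentration screen | Probe or stimulus: K+/Tl+ depolarizing stimulus | Measured by: Kinetic FluxOR fluorescence, 10 s baseline plus 110 s post-stimulus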
KCNK3 inh = human KCNK3 channel inhibition, primary screen. AID 602410. O14649. CHO-KCNK3 thallium flux, FluxOR fluorescence; hits give low values. 0.84% of 340,000 active. B-score at 10 µM;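 active = B-score under library mean minus 4 SD, starting fluorescence ratio at most library mean plus 5 SD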;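 also: more negative B-score means stronger inhibition of thallium flux through KCNK3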
KCNQ1 inh = blocks the human KCNQ1 potassium channel; B-score at 10 µM; 1.3% of 310,000 active; CHO-K1 KCNQ1, FluxOR thallium flux fluorescence; hits give high values;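 active = compounds whose thallium flux B-score, printed positive for inhibition, exceeds three library SD while starting fluorescence stays within three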;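 also: channel opened by potassium depolarization with thallium stimulus after 20 min compound exposure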
Kir21 inh = Kir2.1 (mouse) channel inhibition. HEK293-Kir2.1, FluxOR thallium flux fluorescence; hits give low values. 0.85% of 310,000 active. AID 1672. B-score at 10 µM;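 active = fluorescence ratio B-score at or below minus 3 SD of library scores, with starting-brightness B-score within 2 SD, cut at about -4.2 in these data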;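 also: channel flux triggered by added potassium and thallium sulfate stimulus; B-score of peak minus minimum fluorescence over baseline after thallium stimulus; more negative B-score means stronger Kir2.1 block with less thallium influx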
KCNK9 inh = blocks the human KCNK9 two-pore domain potassium channel; HEK293 KCNK9, FluxOR thallium flux fluorescence; hits give low values; B-score at 10 µM; 1.2% of 310,000 active; AID 488922;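 active = ratio B-score over 3 SD below the library mean, with starting fluorescence within 5 SD of its mean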;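 also: negative B-score means less thallium flux so channel inhibition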
hERG rescue = compounds protecting human hERG from proarrhythmic drug block | 0.51% of 310,000 active | Q12809 | AID 1511 | CHO-hERG, FluxOR thallium flux, dofetilide IC70 present | activation (rescue from dofetilide block), less the hit threshold, % at 10 µM;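 active = activation above the mean of controls blocked by dofetilide plus 5 SD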;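 also: thallium influx through hERG after potassium depolarization seen as dye fluorescence rise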
Target sequence (Q12809 whole entry, looked up): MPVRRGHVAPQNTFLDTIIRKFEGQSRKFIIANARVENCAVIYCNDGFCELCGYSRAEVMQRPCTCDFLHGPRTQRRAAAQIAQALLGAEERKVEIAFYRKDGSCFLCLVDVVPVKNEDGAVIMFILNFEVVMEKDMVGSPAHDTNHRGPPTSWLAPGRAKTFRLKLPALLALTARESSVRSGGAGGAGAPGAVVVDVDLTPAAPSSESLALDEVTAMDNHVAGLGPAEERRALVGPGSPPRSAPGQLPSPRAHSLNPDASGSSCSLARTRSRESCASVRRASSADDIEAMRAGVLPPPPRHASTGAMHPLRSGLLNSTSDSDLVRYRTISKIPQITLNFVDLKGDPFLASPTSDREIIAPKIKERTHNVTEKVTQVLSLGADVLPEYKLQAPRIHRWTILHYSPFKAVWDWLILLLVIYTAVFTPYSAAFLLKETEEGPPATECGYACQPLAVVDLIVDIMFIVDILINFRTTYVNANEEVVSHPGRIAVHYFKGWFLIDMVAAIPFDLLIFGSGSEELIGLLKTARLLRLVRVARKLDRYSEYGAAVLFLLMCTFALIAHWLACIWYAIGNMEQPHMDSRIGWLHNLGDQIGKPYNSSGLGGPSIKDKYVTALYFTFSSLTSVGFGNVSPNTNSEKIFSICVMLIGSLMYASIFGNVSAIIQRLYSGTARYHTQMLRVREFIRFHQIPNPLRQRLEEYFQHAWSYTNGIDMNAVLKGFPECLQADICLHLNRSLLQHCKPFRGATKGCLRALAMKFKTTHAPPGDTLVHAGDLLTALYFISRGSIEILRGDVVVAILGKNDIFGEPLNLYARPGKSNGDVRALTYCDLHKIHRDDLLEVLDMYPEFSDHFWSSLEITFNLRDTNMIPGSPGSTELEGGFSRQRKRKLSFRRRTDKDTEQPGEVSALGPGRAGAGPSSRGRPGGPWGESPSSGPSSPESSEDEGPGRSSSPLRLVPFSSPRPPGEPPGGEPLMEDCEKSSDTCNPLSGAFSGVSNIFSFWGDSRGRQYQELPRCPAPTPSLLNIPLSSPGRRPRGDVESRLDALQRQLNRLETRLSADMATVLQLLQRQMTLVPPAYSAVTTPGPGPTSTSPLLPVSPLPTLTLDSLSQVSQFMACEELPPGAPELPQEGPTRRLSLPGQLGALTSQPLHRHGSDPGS
Numbers stand for hits; – = inactive; · = no result given.

SMILES | KCNQ1 pot | KCNK3 inh | KCNQ1 inh | Kir21 inh | KCNK9 inh | hERG rescue
O=C(NC1CCN(Cc2ccccc2)CC1)c1ccc(Cl)cc1Cl | – | – | – | -6.5 | – | –
COc1ccccc1C(=O)C1CCCN(C(=O)CCc2ccccn2)C1 (stereo not given) | – | – | – | – | – | –
O=C(C/C=N\OCc1ccc(Cl)cc1Cl)Nc1ccccc1 | – | – | – | – | – | –
O=C(Nc1nc(-c2ccccc2)cs1)c1cccc([N+](=O)[O-])c1 | – | – | – | – | – | –
COCc1cc(C)nc(SCC(=O)c2ccc(O)c(O)c2)c1C#N | – | – | – | – | – | 5.7
CN(/N=C/c1cc(Cl)cc(Cl)c1O)C(=S)NC(C)(C)C | – | – | 13 | – | – | –
CCOc1ccc(S(=O)(=O)N2CCOCC2)cc1NC(=O)CSCC(=O)Nc1ccc(OC)cc1 | · | – | · | · | · | ·
O=c1c2ccc(Cl)cc2[nH]c(=S)n1CCC1=CCCCC1 | 20 | – | – | – | – | 25
Oc1c(C(c2ccccn2)N2CCC(Cc3ccccc3)CC2)cc(Cl)c2cccnc12 (stereo not given) | – | · | 13 | – | – | –
Clc1ccc(-c2csc(N3CCOCC3)n2)cc1 | – | – | – | – | – | –
CC(=O)Cn1nnc2sc3c(c2c1=O)CCC(C(C)(C)C)C3 (stereo not given) | – | – | – | – | – | –
CCOc1ccc(-c2c(=O)n(O)c3ccccc3[n+]2[O-])cc1 | 12 | – | – | – | – | 18
CCOc1cc(CNCc2ccccc2)ccc1OCC(=O)NC1CCCCC1 | – | – | – | -4.4 | – | –
O=C(COc1ccc(-c2ccccc2)cc1)N/N=C/c1cc(O)ccc1Br | – | – | 11 | – | – | –
FC(F)(F)c1ccc(N2CCOCC2)c(Nc2nc3ccccc3n3cnnc23)c1 | – | – | – | – | -7.2 | –
CC(=O)Nc1ccc(C(=O)NNC(=O)C2C3CCCCC32)cc1 (stereo not given) | – | – | – | – | – | –
COc1ccc(C(=O)CCC(C)(C)[N+](=O)[O-])cc1OC | – | – | – | – | – | –
CC(=O)/C(=C/c1ccccc1)C(=O)Nc1ccccc1C | – | – | – | -5.5 | – | –
CN1C(=O)C2(OCC(COc3ccc(Cl)cc3)O2)c2ccccc21 (stereo not given) | – | – | – | – | – | –
Cc1cccn2c(NCc3ccc4c(c3)OCO4)c(-c3ccc(O)cc3)nc12 | – | – | – | – | – | –
Cc1cc(C)c(C)c(S(=O)(=O)N2CCC(C(=O)NCc3ccco3)CC2)c1C | · | – | · | · | · | ·
COc1ccc(C2Nc3ccccc3C(=O)N2Cc2ccco2)cc1CN1C(=O)c2ccccc2C1=O (stereo not given) | – | – | – | – | – | –
NC1=NC[C@H](Cc2ccccc2)N1CCCCC1CCCCC1 | – | – | – | -5.8 | – | –
COc1ccc(NC(=O)c2sc3nc(C)cc(C)c3c2N)cc1 | – | – | – | – | – | 4.8
COc1cc(C(=O)N2C(=O)CCC2=O)cc(OC)c1OC | – | – | – | – | – | –
SMILES | KCNQ1 pot | KCNK3 inh | KCNQ1 inh | Kir21 inh | KCNK9 inh | hERG rescue
COc1ccc(C2(C(=O)NCCc3ccccc3)CCCC2)cc1 | – | – | – | – | – | –
CNC[C@@H](CC1CCCCC1)NC[C@H](CC(C)C)NCCc1cccc(C(F)(F)F)c1 | – | – | 9 | -8.85 | – | –
CSc1ccc(C(=O)C2CCCN(C(=O)c3csc(C(C)=O)c3)C2)cc1 (stereo not given) | – | – | – | – | – | –
Cc1ccc(C)c(N2CCN(S(=O)(=O)c3csc(C(N)=O)c3)CC2)c1 | – | – | – | – | – | –
COc1ccc(C(=O)CC(=O)C(=O)Nc2ccccc2C(F)(F)F)cc1 | 12 | – | – | – | – | 7.8
CC(C)(C)c1ccc(OCCCC(=O)Nc2cccc(S(=O)(=O)N3CCOCC3)c2)cc1 | · | – | · | · | · | ·
COc1cc(CN(C(=O)c2ccco2)C2CCS(=O)(=O)C2)cc(OC)c1OC (stereo not given) | – | – | – | – | – | –
C/C(=N\NC(=O)c1ccc(O)cc1)c1ccc2c(c1)Nc1ccccc1S2 | – | – | 6 | – | – | –
Cn1c(SCc2ccc(F)cc2Cl)nc2ccccc2c1=O | · | -8.9 | · | · | · | ·
Cc1ccccc1-c1ccccc1CN1[C@@H](C(C)C)COCCS1(=O)=O | · | – | · | · | · | ·
Cc1ccc(/C=C/C2=Cc3c(sc(NC(=O)CSc4n[nH]c(N)n4)c3C#N)C(C)(C)C2)o1 | – | · | 6 | – | – | –
CCCCCCCC(=O)Nc1ccc(C(=O)N/N=C/c2cccc([N+](=O)[O-])c2)cc1 | – | – | – | – | – | 8.9
C(#Cc1ccccc1)CN1CCCCC1 | – | – | – | – | – | –
COc1ccc(-c2noc(CCCC(=O)N3CCN(c4cc(C)ccc4C)CC3)n2)cc1 | · | -8.8 | · | · | · | ·
O=C(CCc1cccc(Cl)c1)N1CCCC(Nc2ccccc2)C1 (stereo not given) | – | – | – | -6.89 | – | –
Cc1nc(NCCc2ccc(F)cc2)c2nnn(Cc3ccccc3)c2n1 | – | – | – | – | – | –
CCC1CCCCN1c1nc(-c2ccncc2)nc2ccccc12 (stereo not given) | – | – | – | – | -6.85 | –
Cc1ccc(-c2nc3ccccc3o2)cc1NC(=O)c1ccc2c(c1)OCO2 | – | – | – | – | – | –
CCCCN(CCCC)S(=O)(=O)c1ccc(NC(=O)c2ccc([N+](=O)[O-])cc2Cl)cc1 | – | – | 7 | – | – | –
O=C(NC(=S)N(CC1CCC1)CC1CCCO1)c1cccc([N+](=O)[O-])c1 (stereo not given) | 16 | – | – | – | – | 7.9
COc1cccc(NC(=S)NCCC(c2ccccc2)c2ccccc2)c1 | – | – | 10 | – | – | –
Cc1cccc(NC(=S)NNC(=O)c2cc3c(s2)CCC(C)C3)c1C (stereo not given) | 11 | – | – | – | – | –
CCC[C@@H](CNC)NC[C@H](Cc1ccccc1)NCCCCc1ccccc1 | – | – | – | -4.47 | – | –
CCC(C)NCCCOc1c(C)cc(C)cc1Br (stereo not given) | – | – | – | – | – | –
O=C(CC(CC(=O)c1ccc(Br)cc1)c1cccnc1)c1ccc(Br)cc1 | – | – | – | – | – | –
C=CCNC(=S)Nc1sc2c(c1C(=O)OCC)CC(C)(CC)OC2 (stereo not given) | 22 | – | – | – | – | 9.4
c1ccc(Nc2nc(N3CCCCC3)nc(N3CCCCC3)n2)cc1 | – | – | 9 | – | – | –
